Measurements: ChEMBL document CHEMBL3399974, “Discovery and SAR of novel series of imidazopyrimidinones and dihydroimidazopyrimidinones as positive allosteric modulators of the metabotropic glutamate receptor 5 (mGlu5)” (Bioorg Med Chem Lett, 2015)
Activity calls are given as the source filed them. The calls are words filed in the database; no cut-off is given here.

Legend:
[1] = Terminal half-life in rat at 1 mg/kg, iv and 10 mg/kg, po; type: ADME, organism-based; settings: in vivo, read-out: beta t1/2 (converted)
How it was run: (§1)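 Rat PK: compound formulated at 1 mg/mL in 20% HP-β-CD and given at 1 mg/kg IV and 10 mg/kg PO.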

[2] = Cmax in rat brain at 1 mg/kg, iv and 10 mg/kg, po; type: ADME, organism-based
[3] = target: Metabotropic glutamate receptor 3 (Homo sapiens, UniProt Q14832); experiment: Negative allosteric modulation at mGluR3 (unknown origin)
[4] = target: Metabotropic glutamate receptor 8 (Homo sapiens, UniProt O00222); experiment: Positive allosteric modulation at mGluR8 (unknown origin)
Cytochrome P450 2C9 = Cytochrome P450 2C9 (Homo sapiens, UniProt P11712); experiment: Inhibition of human CYP2C9; type: ADME
How it was run: (§2)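 Cocktail assay in human liver microsomes using known probe substrates for the major CYP isoforms (2C9, 2D6, 3A4, 1A2). IC50 was determined for each isoform.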

Rattus norvegicus [5] = experiment: Antipsychotic activity in rat assessed as reversal of amphetamine-induced hyperlocomotion at 56.6 mg/kg, po; type: functional
How it was run: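 Rats were dosed orally and scored for reversal of amphetamine-induced hyperlocomotion, a model of antipsychotic activity. Doses tested went up to 100 mg/kg. Terminal unbound brain concentrations were calculated at the tested doses.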

[6] = target: Metabotropic glutamate receptor 5 (Rattus norvegicus) (UniProt P31424); experiment: Positive allosteric modulation at rat mGluR5 expressed in HEK293 cells assessed as amplitude of response at 30 uM by calcium mobilization assay relative to glutamate; type: functional, cell-based
How it was run: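 HEK293 cells stably expressing rat mGlu5 were used in a calcium mobilization assay. Test compound was given at 30 µM, and response amplitude is expressed as percent of the maximal response to 100 µM glutamate. Values are the average of three or more independent determinations.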

Rattus norvegicus [7] = experiment: Antipsychotic activity in po dosed rat assessed as reversal of amphetamine-induced hyperlocomotion; type: functional, organism-based
How it was run: (§3)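 Rats dosed orally; reversal of amphetamine-induced hyperlocomotion scored as % reversal of amphetamine effect, across an oral dose range up to 100 mg/kg; terminal unbound brain concentrations calculated at the doses tested.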

[8] = target: Metabotropic glutamate receptor 2 (Homo sapiens, UniProt Q14416); experiment: Positive allosteric modulation at mGluR2 (unknown origin)
Cytochrome P450 3A4 = Cytochrome P450 3A4 (Homo sapiens, UniProt P08684); experiment: Inhibition of human CYP3A4; type: ADME; how it was run: as §2
Rattus norvegicus [9] = experiment: Volume of distribution at steady state in rat at 1 mg/kg, iv and 10 mg/kg, po; type: ADME, organism-based; settings: in vivo; how it was run: as §1
[10] = Plasma protein binding in human; type: ADME, cell-free
Cytochrome P450 2D6 = Cytochrome P450 2D6 (Homo sapiens, UniProt P10635); experiment: Inhibition of human CYP2D6; type: ADME; how it was run: as §2
[11] = target: Metabotropic glutamate receptor 5 (Homo sapiens) (UniProt P41594); experiment: Agonist activity at mGluR5 (unknown origin) at 30 uM
[12] = Drug metabolism in human liver microsomes assessed as compound metabolized at 1 uM after 15 mins; type: ADME; settings: read-out: Drug metabolism
How it was run: (§4)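 Test compound at 1 µM was incubated for 15 min with liver microsomes (human for HLM, rat for RLM). Read-out was % of compound metabolized.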

Rattus norvegicus [13] = experiment: Antipsychotic activity in rat assessed as reversal of amphetamine-induced hyperlocomotion at 3 mg/kg, po; type: functional, organism-based; design: dose 3 mg/kg; how it was run: as §3
[14] = target: Metabotropic glutamate receptor 6 (Homo sapiens, UniProt O15303); experiment: Positive allosteric modulation at mGluR6 (unknown origin)
Canis familiaris = experiment: Toxicity in dog assessed as dizziness at 0.5 mg/ml, iv; type: organism-based, Canis lupus familiaris; settings: in vivo
Cytochrome P450 1A2 = target: T1, Cytochrome P450 1A2 (Homo sapiens, UniProt P05177); experiment: Inhibition of human CYP1A2; type: ADME
T1 sequence (P05177 whole entry): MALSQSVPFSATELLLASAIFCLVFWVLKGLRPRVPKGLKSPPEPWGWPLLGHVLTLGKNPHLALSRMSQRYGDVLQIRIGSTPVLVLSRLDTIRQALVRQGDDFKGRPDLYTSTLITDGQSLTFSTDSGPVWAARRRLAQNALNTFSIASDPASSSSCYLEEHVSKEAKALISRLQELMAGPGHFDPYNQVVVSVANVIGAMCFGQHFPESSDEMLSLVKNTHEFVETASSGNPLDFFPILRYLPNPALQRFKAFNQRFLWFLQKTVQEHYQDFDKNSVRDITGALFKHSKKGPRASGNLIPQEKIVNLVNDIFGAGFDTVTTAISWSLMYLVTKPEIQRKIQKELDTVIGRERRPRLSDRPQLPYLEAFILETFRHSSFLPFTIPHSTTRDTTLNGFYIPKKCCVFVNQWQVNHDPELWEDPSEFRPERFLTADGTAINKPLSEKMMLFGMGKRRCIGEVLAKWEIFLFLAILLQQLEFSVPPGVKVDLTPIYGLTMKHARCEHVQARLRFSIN
How it was run: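 Cocktail assay in human liver microsomes with known probe substrates for CYP 2C9, 2D6, 3A4 and 1A2; IC50 determined.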

Plasma = experiment: AUC in rat plasma at 1 mg/kg, iv and 10 mg/kg, po; type: ADME, organism-based; settings: in vivo
[15] = target: Metabotropic glutamate receptor 7 (Homo sapiens, UniProt Q14831); experiment: Positive allosteric modulation at mGluR7 (unknown origin)
[16] = target: Metabotropic glutamate receptor 5 (Rattus norvegicus, UniProt P31424); experiment: Positive allosteric modulation at rat mGluR5 expressed in HEK293 cells by calcium mobilization assay; type: functional, cell-based
How it was run: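 HEK293 cells stably expressing rat mGlu5 were run in a 'triple add' calcium mobilization assay that detects agonism, PAM and NAM activity together. Response amplitude was expressed as % of the maximal response to 100 µM glutamate. Values are the mean of three or more independent determinations.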

Rattus norvegicus [17] = experiment: Antipsychotic activity in rat assessed as reversal of amphetamine-induced hyperlocomotion at 100 mg/kg, po; type: functional; how it was run: as §3
[18] = Drug metabolism in rat liver microsomes assessed as compound metabolized at 1 uM after 15 mins; type: ADME; settings: read-out: Drug metabolism; how it was run: as §4
[19] = target: Metabotropic glutamate receptor 1 (Homo sapiens, UniProt Q13255); experiment: Positive allosteric modulation at mGluR1 (unknown origin)
[20] = Plasma protein binding in rat; type: ADME, cell-free
[21] = Fraction unbound in rat brain at 1 mg/kg, iv and 10 mg/kg, po; type: ADME, organism-based
[22] = target: Metabotropic glutamate receptor 4 (Homo sapiens, UniProt Q14833); experiment: Positive allosteric modulation at mGluR4 (unknown origin)
[23] = Ratio of AUC in brain to plasma of rat at 1 mg/kg, iv and 10 mg/kg, po; type: ADME, organism-based
Rattus norvegicus [24] = experiment: Toxicity in rat assessed as pro-convulsive behavior up to 120 mg/kg, po by modified Irwin neurological test battery method; type: organism-based; design: dose 120 mg/kg, route oral; settings: in vivo

Metabotropic glutamate receptor 7, sequence (Q14831 whole entry): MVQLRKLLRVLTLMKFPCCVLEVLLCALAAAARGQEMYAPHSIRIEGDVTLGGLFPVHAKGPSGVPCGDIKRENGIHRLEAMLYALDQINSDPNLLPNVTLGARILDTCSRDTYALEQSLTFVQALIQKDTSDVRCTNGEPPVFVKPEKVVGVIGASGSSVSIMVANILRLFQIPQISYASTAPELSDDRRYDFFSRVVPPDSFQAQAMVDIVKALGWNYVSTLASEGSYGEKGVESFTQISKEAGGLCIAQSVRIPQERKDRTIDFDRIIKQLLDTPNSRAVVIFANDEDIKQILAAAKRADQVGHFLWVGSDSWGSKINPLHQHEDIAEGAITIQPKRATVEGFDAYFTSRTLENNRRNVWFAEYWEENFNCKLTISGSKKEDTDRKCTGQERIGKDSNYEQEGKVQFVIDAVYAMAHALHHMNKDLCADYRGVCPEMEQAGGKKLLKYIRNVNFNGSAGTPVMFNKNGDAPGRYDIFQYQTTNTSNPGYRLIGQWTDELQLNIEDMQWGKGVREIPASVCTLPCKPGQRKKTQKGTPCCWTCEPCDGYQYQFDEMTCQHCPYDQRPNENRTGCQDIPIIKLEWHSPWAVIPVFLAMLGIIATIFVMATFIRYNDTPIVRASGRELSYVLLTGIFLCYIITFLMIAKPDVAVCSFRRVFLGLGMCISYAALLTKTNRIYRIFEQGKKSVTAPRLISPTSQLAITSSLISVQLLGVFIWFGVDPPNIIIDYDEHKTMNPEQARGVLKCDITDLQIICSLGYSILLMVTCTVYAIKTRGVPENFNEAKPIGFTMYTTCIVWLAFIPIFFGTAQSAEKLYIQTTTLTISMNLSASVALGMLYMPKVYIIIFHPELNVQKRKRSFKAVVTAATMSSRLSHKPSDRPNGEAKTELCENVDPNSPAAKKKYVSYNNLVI
Metabotropic glutamate receptor 5 (Homo sapiens), sequence (P41594 21-1212 limits assumed): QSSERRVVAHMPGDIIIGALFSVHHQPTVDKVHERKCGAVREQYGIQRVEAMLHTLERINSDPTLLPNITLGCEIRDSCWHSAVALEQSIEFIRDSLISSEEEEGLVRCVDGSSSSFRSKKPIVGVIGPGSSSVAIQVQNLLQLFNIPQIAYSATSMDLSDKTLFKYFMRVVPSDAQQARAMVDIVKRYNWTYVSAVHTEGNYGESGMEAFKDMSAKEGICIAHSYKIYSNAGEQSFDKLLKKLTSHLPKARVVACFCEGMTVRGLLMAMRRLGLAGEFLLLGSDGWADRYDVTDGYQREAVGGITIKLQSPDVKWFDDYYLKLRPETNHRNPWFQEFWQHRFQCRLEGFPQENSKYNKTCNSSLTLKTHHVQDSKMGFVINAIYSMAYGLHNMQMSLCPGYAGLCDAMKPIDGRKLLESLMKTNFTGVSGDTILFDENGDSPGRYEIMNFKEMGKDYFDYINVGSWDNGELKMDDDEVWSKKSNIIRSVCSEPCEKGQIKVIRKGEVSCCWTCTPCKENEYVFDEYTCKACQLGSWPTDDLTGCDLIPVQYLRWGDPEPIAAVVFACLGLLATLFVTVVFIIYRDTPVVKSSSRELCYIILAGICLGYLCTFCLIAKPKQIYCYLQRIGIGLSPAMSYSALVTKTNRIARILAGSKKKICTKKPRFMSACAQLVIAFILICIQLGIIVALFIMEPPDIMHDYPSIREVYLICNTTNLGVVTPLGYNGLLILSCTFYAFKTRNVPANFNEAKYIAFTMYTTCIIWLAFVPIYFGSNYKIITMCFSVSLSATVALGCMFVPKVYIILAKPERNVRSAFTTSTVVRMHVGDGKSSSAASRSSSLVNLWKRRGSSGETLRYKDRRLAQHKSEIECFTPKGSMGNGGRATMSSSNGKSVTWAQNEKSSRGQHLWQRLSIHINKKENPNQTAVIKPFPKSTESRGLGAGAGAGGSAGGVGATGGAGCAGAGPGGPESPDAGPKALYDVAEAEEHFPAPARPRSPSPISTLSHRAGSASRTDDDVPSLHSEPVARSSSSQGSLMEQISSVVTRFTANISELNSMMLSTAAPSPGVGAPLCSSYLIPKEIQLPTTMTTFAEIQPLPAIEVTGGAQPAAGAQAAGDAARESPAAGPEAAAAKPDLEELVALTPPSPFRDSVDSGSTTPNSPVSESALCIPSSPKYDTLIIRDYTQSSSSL
Metabotropic glutamate receptor 6, sequence (O15303 whole entry): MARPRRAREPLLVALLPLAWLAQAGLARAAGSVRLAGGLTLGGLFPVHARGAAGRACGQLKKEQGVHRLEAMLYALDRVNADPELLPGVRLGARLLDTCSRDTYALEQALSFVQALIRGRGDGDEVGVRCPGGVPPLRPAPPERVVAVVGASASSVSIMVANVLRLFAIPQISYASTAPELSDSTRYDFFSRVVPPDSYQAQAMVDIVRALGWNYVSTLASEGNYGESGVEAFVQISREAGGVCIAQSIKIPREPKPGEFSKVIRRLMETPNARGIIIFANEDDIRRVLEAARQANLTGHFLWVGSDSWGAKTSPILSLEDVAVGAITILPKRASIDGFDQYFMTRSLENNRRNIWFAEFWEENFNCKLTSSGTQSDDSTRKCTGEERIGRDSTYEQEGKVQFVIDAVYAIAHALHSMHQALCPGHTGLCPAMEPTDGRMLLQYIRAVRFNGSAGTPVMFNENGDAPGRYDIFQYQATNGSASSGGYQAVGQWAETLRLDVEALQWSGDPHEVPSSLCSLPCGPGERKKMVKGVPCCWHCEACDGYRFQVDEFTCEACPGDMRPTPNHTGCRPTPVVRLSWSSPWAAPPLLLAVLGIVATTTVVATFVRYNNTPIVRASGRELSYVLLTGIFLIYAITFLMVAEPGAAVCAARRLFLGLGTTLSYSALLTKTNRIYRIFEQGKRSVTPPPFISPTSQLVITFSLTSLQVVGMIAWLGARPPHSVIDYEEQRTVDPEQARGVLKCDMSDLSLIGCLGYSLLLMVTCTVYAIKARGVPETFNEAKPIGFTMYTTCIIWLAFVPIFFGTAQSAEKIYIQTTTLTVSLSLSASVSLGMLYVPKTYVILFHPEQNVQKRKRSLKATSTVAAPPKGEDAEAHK
Metabotropic glutamate receptor 8, sequence (O00222 whole entry): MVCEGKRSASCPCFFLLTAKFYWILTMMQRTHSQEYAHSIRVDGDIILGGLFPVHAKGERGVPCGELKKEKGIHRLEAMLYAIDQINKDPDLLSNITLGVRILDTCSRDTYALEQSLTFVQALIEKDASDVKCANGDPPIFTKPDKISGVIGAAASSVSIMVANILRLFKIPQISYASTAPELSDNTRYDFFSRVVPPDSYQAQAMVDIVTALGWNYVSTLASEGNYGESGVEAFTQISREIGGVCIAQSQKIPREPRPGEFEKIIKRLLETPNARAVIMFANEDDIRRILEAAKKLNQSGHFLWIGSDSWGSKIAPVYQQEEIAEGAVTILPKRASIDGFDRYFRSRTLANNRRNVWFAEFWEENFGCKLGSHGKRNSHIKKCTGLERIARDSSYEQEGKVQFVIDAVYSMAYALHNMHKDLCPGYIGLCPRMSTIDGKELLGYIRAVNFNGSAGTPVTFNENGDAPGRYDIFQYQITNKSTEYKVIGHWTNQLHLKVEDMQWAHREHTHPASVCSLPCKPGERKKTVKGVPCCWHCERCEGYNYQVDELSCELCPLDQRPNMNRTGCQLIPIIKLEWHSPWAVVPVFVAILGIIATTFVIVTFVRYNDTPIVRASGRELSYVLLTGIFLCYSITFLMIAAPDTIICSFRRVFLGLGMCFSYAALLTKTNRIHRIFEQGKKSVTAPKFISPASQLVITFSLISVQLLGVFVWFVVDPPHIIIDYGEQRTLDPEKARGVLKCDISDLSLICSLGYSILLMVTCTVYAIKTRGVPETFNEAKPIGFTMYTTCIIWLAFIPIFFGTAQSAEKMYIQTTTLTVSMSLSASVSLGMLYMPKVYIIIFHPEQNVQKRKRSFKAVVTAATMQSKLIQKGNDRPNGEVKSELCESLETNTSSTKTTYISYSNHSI
Metabotropic glutamate receptor 1, sequence (Q13255 whole entry): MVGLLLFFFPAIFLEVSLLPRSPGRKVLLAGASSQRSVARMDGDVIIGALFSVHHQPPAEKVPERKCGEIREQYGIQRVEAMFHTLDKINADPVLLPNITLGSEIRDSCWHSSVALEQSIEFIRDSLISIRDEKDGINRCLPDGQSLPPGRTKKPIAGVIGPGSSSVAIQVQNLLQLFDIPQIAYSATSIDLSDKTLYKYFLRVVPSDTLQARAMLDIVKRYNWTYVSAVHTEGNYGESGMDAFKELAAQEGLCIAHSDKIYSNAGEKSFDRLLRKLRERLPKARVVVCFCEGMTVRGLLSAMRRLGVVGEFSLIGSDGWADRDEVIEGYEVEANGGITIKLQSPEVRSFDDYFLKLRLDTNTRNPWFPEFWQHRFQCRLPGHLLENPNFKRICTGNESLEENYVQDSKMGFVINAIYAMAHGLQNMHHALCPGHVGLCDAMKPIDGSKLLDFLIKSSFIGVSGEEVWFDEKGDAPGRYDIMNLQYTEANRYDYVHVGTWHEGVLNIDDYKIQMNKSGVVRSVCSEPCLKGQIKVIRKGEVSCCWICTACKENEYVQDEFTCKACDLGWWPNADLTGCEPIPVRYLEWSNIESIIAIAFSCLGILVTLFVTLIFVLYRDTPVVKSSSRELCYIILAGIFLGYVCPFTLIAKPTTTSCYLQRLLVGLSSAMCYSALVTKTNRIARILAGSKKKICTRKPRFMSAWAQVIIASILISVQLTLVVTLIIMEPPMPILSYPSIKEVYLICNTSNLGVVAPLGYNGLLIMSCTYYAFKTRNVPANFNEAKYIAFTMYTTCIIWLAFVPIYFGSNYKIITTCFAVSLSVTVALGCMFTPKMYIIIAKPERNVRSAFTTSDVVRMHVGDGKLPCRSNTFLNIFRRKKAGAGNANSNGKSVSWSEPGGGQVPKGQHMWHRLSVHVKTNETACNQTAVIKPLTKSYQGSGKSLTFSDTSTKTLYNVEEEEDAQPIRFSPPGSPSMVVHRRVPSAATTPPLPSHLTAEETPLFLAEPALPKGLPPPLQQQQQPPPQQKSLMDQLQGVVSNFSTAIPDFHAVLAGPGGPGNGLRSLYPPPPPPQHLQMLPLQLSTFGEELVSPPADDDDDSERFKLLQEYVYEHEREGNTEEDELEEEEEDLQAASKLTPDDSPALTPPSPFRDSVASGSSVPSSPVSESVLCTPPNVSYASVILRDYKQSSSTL

O=C1N(c2ccc(F)cc2)CCc2nc(COc3ccccc3)cn21
half-life [1]: 55.8 min
Cmax [2]: 6.05 µM
IC50 [3]: 290 nM
EC50 [4]: > 10 µM
IC50 (Cytochrome P450 2C9): > 20 µM
Activity (Rattus norvegicus [5]): 50%
Emax [6]: 70%
Activity (Rattus norvegicus [7]): Dose-dependent effect
EC50 [8]: > 10 µM
IC50 (Cytochrome P450 3A4): > 20 µM
Vdss (Rattus norvegicus [9]): 1.4 L/kg
PPB [10]: 90.3%
IC50 (Cytochrome P450 2D6): > 20 µM
Activity [11]: inactive
metabolised at 0.25 h, 1 µM [12]: 18%
Activity (Rattus norvegicus [13]): Active
EC50 [14]: > 10 µM
Activity (Canis familiaris): Toxic
IC50 (Cytochrome P450 1A2): > 20 µM
AUC (Plasma): 7.2 µM·h
EC50 [15]: > 10 µM
EC50 [16]: 86 nM
Activity (Rattus norvegicus [17]): 50%
metabolised at 0.25 h, 1 µM [18]: 19%
EC50 [19]: > 10 µM
PPB [20]: 88.1%
fraction unbound [21]: 0.062
EC50 [22]: > 10 µM
Kp [23]: 1.8
Activity (Rattus norvegicus [24]): Toxic
